Results as given in ChEMBL document CHEMBL4330067, “Synthesis and mechanistic studies of diketo acids and their bioisosteres as potential antibacterial agents” (Eur J Med Chem, 2019).
≈ marks a conversion by molar mass, not a printed value. Calls of active or inactive are those of the source. The rule behind the calls is not given here.

Columns and labels:
[1] = test system: Escherichia coli; assay: Antibacterial activity against Escherichia coli MRC17 at 512 ug/mL after 24 hrs by broth dilution assay relative to control; type: functional
In short: (§1)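 Multidrug-resistant E. coli isolates in Luria broth, test range 8 to 1024 µg/mL (ciprofloxacin 0.49 to 63.3 µg/mL). Inoculum 10 µL of a 1000-fold diluted 0.1 OD600 culture, incubated overnight at 37 °C. OD read at 600 nm. % inhibition = (a−b)/a×100, with media and compound-colour blanks subtracted.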

[2] = test system: Enterococcus faecalis; assay: Antibacterial activity against Enterococcus faecalis MTCC 439 after 24 hrs by broth dilution assay; type: functional; conditions: MTCC 439, 24 h
In short: (§2)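 Broth dilution per NCCLS in nutrient broth, serial dilutions 1000 to 7.8 µg/mL, DMSO below 4% final. Inoculum approx. 2.5×10⁶ cells/mL, 37 °C with shaking at 150 rpm for 24 h. MIC taken as the lowest concentration with no visible growth. Ciprofloxacin served as positive control.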

[3] = test system: Escherichia coli; assay: Antibacterial activity against Escherichia coli MRAE44 at 1024 ug/mL after 24 hrs by broth dilution assay; type: functional, organism-based; in short: as §1
[4] = test system: Enterococcus faecalis; assay: Inhibition of Enterococcus faecalis methionine aminopeptidase 1A at 100 uM using Met-AMC as substrate relative to control
In short: (§3)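 Purified MetAP at 4 µM in 50 mM HEPES with 150 mM KCl and CoCl2 at 3 molar equivalents of enzyme. pH 7.5 for SpMetAP1a and EfMetAP1a, pH 8.0 for HsMetAP1b. Substrate L-Met-AMC at 50, 100 and 150 µM. Compounds (10 mM DMSO stocks) tested over 1 to 120 µM for % inhibition; Ki by Dixon method.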

[5] = test system: Escherichia coli; assay: Antibacterial activity against Escherichia coli MRAE32 at 512 ug/mL after 24 hrs by broth dilution assay relative to control; type: functional; in short: as §1
[6] = species on record: Homo sapiens; assay: Inhibition of human methionine aminopeptidase 1B at 100 uM using Met-AMC as substrate relative to control; in short: as §3
[7] = test system: Escherichia coli; assay: Synergistic antibacterial activity against Escherichia coli MRC17 assessed as ciprofloxacin MIC at 16 to 1024 ug/mL after 18 hrs by checkerboard method; type: functional; conditions: MRC17, 18 h
In short: (§4)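 Checkerboard combination with ciprofloxacin in Mueller-Hinton broth: compound 1024 to 16 µg/mL crossed with ciprofloxacin 128 to 2 µg/mL. Inoculum 5×10⁵ CFU/mL suspension, 18 h at 37 °C. Fractional inhibitory concentration index derived from the combination.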

[8] = test system: Escherichia coli; assay: Synergistic antibacterial activity against Escherichia coli MRAE33 after 18 hrs in presence of ciprofloxacin by checkerboard method; type: functional; conditions: MRAE33, 18 h; in short: as §4
[9] = test system: Klebsiella pneumoniae; assay: Antibacterial activity against Klebsiella pneumoniae ATCC 700603 after 24 hrs by broth dilution assay; type: functional; conditions: Klebsiella pneumoniae, 700603, 24 h; in short: as §2
[10] = test system: Escherichia coli; assay: Synergistic antibacterial activity against Escherichia coli MRA11 after 18 hrs in presence of ciprofloxacin by checkerboard method; type: functional; conditions: MRA11, 18 h; in short: as §4
[11] = test system: Escherichia coli; assay: Synergistic antibacterial activity against Escherichia coli MRAE33 assessed as fractional inhibitory concentration index after 18 hrs in presence of ciprofloxacin by checkerboard method; type: functional; in short: as §4
[12] = test system: Escherichia coli; assay: Antibacterial activity against Escherichia coli MRC24 after overnight incubation; type: functional; in short: as §1
[13] = test system: Escherichia coli; assay: Synergistic antibacterial activity against Escherichia coli MRA11 assessed as ciprofloxacin MIC at 16 to 1024 ug/mL after 18 hrs by checkerboard method; type: functional; conditions: MRA11, 18 h; in short: as §4
[14] = Inhibition of Mycobacterium tuberculosis methionine aminopeptidase 1C using Met-AMC as substrate by Dixon method
[15] = test system: Escherichia coli; assay: Synergistic antibacterial activity against Escherichia coli MRAE33 assessed as ciprofloxacin MIC at 16 to 1024 ug/mL after 18 hrs by checkerboard method; type: functional; conditions: MRAE33, 18 h; in short: as §4
[16] = test system: Escherichia coli; assay: Synergistic antibacterial activity against Escherichia coli MRC17 after 18 hrs in presence of ciprofloxacin by checkerboard method; type: functional; conditions: MRC17, 18 h; in short: as §4
[17] = Inhibition of Streptococcus pneumoniae methionine aminopeptidase 1A using Met-AMC as substrate by Dixon method; in short: as §3
[18] = test system: CHO; assay: Cytotoxicity against CHO cells at 50 ug/mL after 48 hrs by MTT assay; type: cell-based, Cricetulus griseus; conditions: chinese hamster
In short: (§5)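 MTT assay: cells maintained in DMEM with 10% FBS and penicillin/streptomycin at 37 °C, 5% CO2. Seeded at approx. 2×10⁴ cells/well, 24 h before treatment, then exposed to 10 to 400 µg/mL for 48 h at 37 °C. MTT (5 mg/mL stock in PBS) added for 4 h, formazan dissolved in DMSO, A570 read. Triplicate wells; viability given relative to untreated cells.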

[19] = test system: Escherichia coli; assay: Antibacterial activity against Escherichia coli MRAE26 at 1024 ug/mL after 24 hrs by broth dilution assay relative to control; type: functional; in short: as §1
[20] = test system: Escherichia coli; assay: Antibacterial activity against Escherichia coli MRAE33 after overnight incubation; type: functional; in short: as §1
[21] = test system: Streptococcus pneumoniae; assay: Inhibition of Streptococcus pneumoniae methionine aminopeptidase 1A at 100 uM using Met-AMC as substrate relative to control; in short: as §3
[22] = test system: Escherichia coli; assay: Antibacterial activity against Escherichia coli MRAE32 after overnight incubation; type: functional; in short: as §1
[23] = test system: Escherichia coli; assay: Antibacterial activity against Escherichia coli MRC17 after overnight incubation; type: functional; in short: as §1
[24] = test system: Mycobacterium tuberculosis; assay: Inhibition of Mycobacterium tuberculosis methionine aminopeptidase 1C at 100 uM using Met-AMC as substrate relative to control
In short: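 Purified MtMetAP1c (4 µM) in 50 mM Hepes pH 7.5 with 150 mM KCl and CoCl2 at three molar equivalents of enzyme. Substrate was L-Met-AMC at 50, 100 or 150 µM. Compounds came from 10 mM DMSO stocks. Percent inhibition was taken against the uninhibited control.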

[25] = test system: Pseudomonas aeruginosa; assay: Antibacterial activity against Pseudomonas aeruginosa MTCC 2453 after 24 hrs by broth dilution assay; type: functional; conditions: MTCC 2453, 24 h; in short: as §2
[26] = test system: Escherichia coli; assay: Synergistic antibacterial activity against Escherichia coli MRC17 assessed as fractional inhibitory concentration index after 18 hrs in presence of ciprofloxacin by checkerboard method; type: functional
In short: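 Checkerboard combination against MDR E. coli. Test agent gradient 1024–16 µg/mL crossed with ciprofloxacin 128–2 µg/mL in Mueller-Hinton broth. Wells were inoculated with a 5 × 10⁵ CFU/mL suspension and incubated 18 h at 37 °C. Interaction was expressed as the fractional inhibitory concentration index (FICI).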

[27] = test system: Escherichia coli; assay: Antibacterial activity against Escherichia coli MRA11 after overnight incubation; type: functional; in short: as §1
[28] = test system: Escherichia coli; assay: Antibacterial activity against Escherichia coli MRAE44 after overnight incubation; type: functional; in short: as §1
[29] = test system: Escherichia coli; assay: Antibacterial activity against Escherichia coli MRC24 at 512 ug/mL after 24 hrs by broth dilution assay relative to control; type: functional; in short: as §1
[30] = test system: Escherichia coli; assay: Antibacterial activity against Escherichia coli MRAE33 at 1024 ug/mL after 24 hrs by broth dilution assay relative to control; type: functional; in short: as §1
[31] = test system: Escherichia coli; assay: Antibacterial activity against Escherichia coli MRAE26 after overnight incubation; type: functional; in short: as §1
[32] = Inhibition of Enterococcus faecalis methionine aminopeptidase 1A using Met-AMC as substrate by Dixon method; in short: as §3
[33] = test system: Streptococcus pneumoniae; assay: Antibacterial activity against Streptococcus pneumoniae MTCC 655 after 24 hrs by broth dilution assay; type: functional; conditions: MTCC 655, 24 h; in short: as §2
[34] = test system: Escherichia coli; assay: Synergistic antibacterial activity against Escherichia coli MRA11 assessed as fractional inhibitory concentration index after 18 hrs in presence of ciprofloxacin by checkerboard method; type: functional; in short: as §4
[35] = Inhibition of human methionine aminopeptidase 1B using Met-AMC as substrate by Dixon method; in short: as §3
[36] = test system: Salmonella typhimurium; assay: Antibacterial activity against Salmonella typhimurium MTCC 3224 after 24 hrs by broth dilution assay; type: functional, Salmonella enterica subsp. enterica serovar Typhimurium; conditions: Salmonella enterica, MTCC 3224, 24 h; in short: as §2
[37] = Cytotoxicity against CHO cells assessed as cell viability at 100 ug/mL after 48 hrs by MTT assay relative to control; type: cell-based, Cricetulus griseus; conditions: chinese hamster, read-out: Activity; in short: as §5
[38] = test system: Escherichia coli; assay: Antibacterial activity against Escherichia coli MROB11 after overnight incubation; type: functional; in short: as §1
[39] = test system: Escherichia coli; assay: Antibacterial activity against Escherichia coli ATCC 25922 after 24 hrs by broth dilution assay; type: functional; conditions: ATCC 25922, 24 h; in short: as §2
[40] = test system: Escherichia coli; assay: Antibacterial activity against Escherichia coli MRA11 at 512 ug/mL after 24 hrs by broth dilution assay relative to control; type: functional; in short: as §1
[41] = test system: Escherichia coli; assay: Antibacterial activity against Escherichia coli MROB11 at 512 ug/mL after 24 hrs by broth dilution assay relative to control; type: functional; in short: as §1
[42] = test system: CHO; assay: Cytotoxicity against CHO cells at 300 ug/mL after 48 hrs by MTT assay; type: cell-based, Cricetulus griseus; conditions: chinese hamster; in short: as §5

For `COC(=O)[C@@H](C)NC(=O)/C(O)=C/C(=O)c1oc2ccc(Br)cc2c1C`, the Activity [1] was 60%, the MIC [2] was 31.2 µg/mL (≈ 76.2 µM) and the Activity [3] was “Active”. It also gave an inhibition [4] of 93.9%, an Activity [5] of 88% and an inhibition [6] of 89.1%. The MIC [7] was 64 µg/mL, the MIC [8] was 16 µg/mL and the MIC [9] was 500 µg/mL (≈ 1220 µM). For the same compound, the MIC [10] was 1020 µg/mL, the “fractional inhibitory concentration index (FICI)” value [11] was 1.0156 and the ICmax [12] was 512 µg/mL. It also gave an MIC [13] of 128 µg/mL, a Ki [14] of 17.6 µM and an MIC [15] of 2 µg/mL. For the same compound, the MIC [16] was 1020 µg/mL, the Ki [17] was 8.78 µM and the Activity [18] was “Non-Toxic”. For the same compound, the Activity [19] was 54%, the ICmax [20] was 512 µg/mL and the MIC ([20]; Escherichia coli, MRAE33) was 1020 µg/mL (≈ 2500 µM). The inhibition [21] was 97.4%, the ICmax [22] was 512 µg/mL and the ICmax [23] was 512 µg/mL. It also gave an MIC ([23]; Escherichia coli, MRC17) of 1020 µg/mL (≈ 2500 µM), an inhibition [24] of 99.6% and an MIC [25] of 125 µg/mL (≈ 305 µM). For the same compound, the “fractional inhibitory concentration index (FICI)” value [26] was 1.5, the ICmax [27] was 512 µg/mL and the MIC ([27]; Escherichia coli, MRA11) was 1020 µg/mL (≈ 2500 µM). For the same compound, the ICmax [28] was 1024 µg/mL, the Activity [29] was 76% and the Activity [30] was 50%. For the same compound, the ICmax [31] was 1024 µg/mL, the Ki [32] was 10.4 µM and the MIC [33] was 62.5 µg/mL (≈ 152 µM). The “fractional inhibitory concentration index (FICI)” value [34] was 2, the Ki [35] was 22.1 µM and the MIC [36] was 500 µg/mL (≈ 1220 µM). The viability at 48 h, 100 ug/mL [37] was 50%, the ICmax [38] was 512 µg/mL and the MIC [39] was 62.5 µg/mL (≈ 152 µM). For the same compound, the Activity [40] was 65%, the Activity [41] was 87% and the Activity [42] was “Toxic”.
